Results reported in PMC11079110 (Heliyon, 2024).

Tests used:
KMO = conditions: read-out: IC50 (KMO inhibitor); cited from earlier work
human KMO = human KMO (Homo sapiens, UniProt O15229); test: Kinetics study; format: biochemical; conditions: Lineweaver-Burk plots, 0–40 μM compound, 0–20 μM L-Kyn
In short: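 Human KMO was exposed to graded test compound concentrations across a range of L-Kyn concentrations. Reaction velocities were plotted as double reciprocals (Lineweaver-Burk). Inhibition type was assigned from how the x- and y-intercepts, reflecting Km and Vmax, shifted with inhibitor. Each condition was run in triplicate, and the experiments were repeated three times.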

human KMO, sequence (O15229 whole entry): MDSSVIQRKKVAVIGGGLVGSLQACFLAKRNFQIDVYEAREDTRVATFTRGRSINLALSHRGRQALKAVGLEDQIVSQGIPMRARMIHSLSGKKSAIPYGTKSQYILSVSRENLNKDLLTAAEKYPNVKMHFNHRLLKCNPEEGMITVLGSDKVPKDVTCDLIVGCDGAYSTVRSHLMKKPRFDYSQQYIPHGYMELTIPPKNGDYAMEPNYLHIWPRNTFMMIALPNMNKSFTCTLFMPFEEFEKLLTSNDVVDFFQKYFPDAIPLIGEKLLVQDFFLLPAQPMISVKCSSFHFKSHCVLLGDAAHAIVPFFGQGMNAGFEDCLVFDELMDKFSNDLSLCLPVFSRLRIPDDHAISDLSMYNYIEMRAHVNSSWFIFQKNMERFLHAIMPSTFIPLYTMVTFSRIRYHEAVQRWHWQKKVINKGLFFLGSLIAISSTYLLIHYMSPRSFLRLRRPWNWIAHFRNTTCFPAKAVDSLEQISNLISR

Row | Inhibition type (human KMO) | Inhibition type (human KMO; listed as apigenin) | Inhibition type (human KMO; listed as genkwanin) | SMILES | IC50 (KMO) [nM]
1 |  |  |  | Cc1ccc([C@@H](C)Oc2cc3onc(CCC(=O)O)c3cc2Cl)nn1 [GSK 366] | 2.3
2 | non-competitive inhibition | non-competitive inhibitors |  | O=c1cc(-c2ccc(O)cc2)oc2cc(O)cc(O)c12 [Apigenin] | 
3 |  |  |  | O=C(O)[C@H]1C[C@@H]1C(=O)c1ccc(Cl)c(Cl)c1 [UPF-648] | 20
4 | non-competitive inhibition |  | non-competitive inhibitors | COc1cc(O)c2c(=O)cc(-c3ccc(O)cc3)oc2c1 [Genkwanin] | 
